Two molecules from publication PMC5818879 (International Journal of Nanomedicine, 2018) can be followed below.

Structures are written as SMILES. ≈ marks a conversion by molar mass, not a printed value.

The test system of one series is caspase-3 and -8 genes. Briefly: NDEA-induced HCC model: qRT-PCR of caspase-3 and -8 mRNA in liver tissue. To be noted: NDEA rats, 50 and 100 mg/kg orally for 15 days. In kind it is in vivo, Wistar albino rats. Background: Quantitative PCR measures a nucleic acid by following its amplification.
Series [1] deals with NDEA-induced HCC. Put plainly: NDEA-induced HCC model: oxidative stress parameters in liver tissue. In kind it is in vivo, Wistar albino rats. The method in brief:
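Rats were male Wistar albino (80–120 g, n=8/group) given NDEA 100 mg/kg i.p. weekly for 6 weeks. They then received free or PLGA-nanoparticle test compound at 50 or 100 mg/kg orally, or 5-FU 10 mg/kg i.p., for 15 days. Livers were excised, rinsed in ice-cold saline and stored at −80°C. CAT, SOD, GSH, protein carbonyl and TBARS were assayed in liver tissue.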

The test system of series [2] is NDEA-induced HCC. Put plainly: NDEA-induced HCC model: catabolic by-products. In kind it is in vivo, Wistar albino rats. To be noted: NDEA rats; 50 and 100 mg/kg orally for 15 days.
The test system of series [3] is NDEA-induced HCC. Put plainly: NDEA-induced HCC model: histopathology. In kind it is in vivo, Wistar albino rats. The conditions noted are these: NDEA rats; 50 and 100 mg/kg orally for 15 days.
Series [4] concerns IL-2, IL-6, IL-10 and IL-1β. It is filed as in vivo, Wistar albino rats. To be noted: NDEA rats, ELISA; 50 and 100 mg/kg orally for 15 days. A digest of the protocol:
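Male Wistar albino rats (six weeks old, 80–120 g, n=8/group) got NDEA 100 mg/kg i.p. weekly for 6 weeks. Free or PLGA-nanoparticle test compound followed at 50 or 100 mg/kg orally for 15 days (5-FU 10 mg/kg i.p.; vehicle 0.25% CMC). Excised livers were rinsed in ice-cold saline and kept at −80°C. Hepatic IL-2, IL-6, IL-10 and IL-1β were measured by kit ELISA; mean ± SD.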
A general note: An ELISA detects its analyte on a solid surface through an enzyme-linked reagent.

Another series deals with HepG2 cells. Briefly: Sulforhodamine B. In kind it is cell-based. To be noted: Homo sapiens, HepG2, 48 h.
The next series has as its system caspase-3 and -8. Briefly: NDEA-induced HCC model: ELISA of caspase-3 and -8 in liver. In kind it is in vivo, Wistar albino rats. To be noted: NDEA rats; 50 and 100 mg/kg orally for 15 days.
Series [5] relates to NDEA-induced HCC. Put plainly: NDEA-induced HCC model: body weight, liver weight, tumor incidence. In kind it is in vivo, Wistar albino rats. The method in brief:
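NDEA-induced HCC in male Wistar albino rats (six weeks old, 80–120 g, n=8/group): 100 mg/kg i.p. weekly for 6 weeks. Then free or PLGA-nanoparticle test compound was given at 50 or 100 mg/kg orally, or 5-FU 10 mg/kg i.p., for 15 days; controls got 0.25% CMC 2 mL/kg. Body weight was taken on the first and last days as % gain. Livers were weighed; nodule number and % incidence were counted.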

Series [6] in a line: In vivo oral pharmacokinetic study, plasma HPLC. Details: species or system albino Wistar rats. The method in brief:
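Albino Wistar rats received free or PLGA-nanoparticle test compound orally at 100 mg/kg. […] was mixed 1:1 with ACN, vortexed, spun, dried at 40°C and reconstituted in ACN. Assay was RP-C18 HPLC (ACN:H2O 9:1, 1 mL/min, 40°C, 230 nm); calibrants 0.01–50.0 µg/mL.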

Where [7] appears, read: NDEA + 50 mg/kg orally for 15 days.
The mark [8] stands for this setting: NDEA + 100 mg/kg orally for 15 days.
The mark [9] stands for this setting: albino Wistar, rat, po, 100 mg/kg.
[10] abbreviates: oral 100 mg/kg, albino Wistar rats.
[11] abbreviates: NDEA + 5-FU 10 mg/kg i.p. for 15 days.

Regarding `C=C(C)[C@@H]1CC[C@]2(C(=O)O)CC[C@]3(C)[C@H](CC[C@@H]4[C@@]5(C)CC[C@H](O)C(C)(C)[C@@H]5CC[C@]43C)[C@@H]12` [B, Betulinic acid], in the series on caspase-3 and -8 genes, the “Caspase-3 and -8 gene expression, qRT-PCR (in words)” value is “significantly elevated (p<0.001) the reduced levels of caspase-3 and -8”. For the same molecule, in the series with NDEA-induced HCC [1] (setting [7]), the CAT was 5.75±0.27 nM of H2O2/min/µg of protein, the GSH is given as 3.25±0.65 mM/mg of protein, the ProC was 0.91±0.02 µM/µg of protein and the SOD is reported as 0.19±0.07 U/µg of protein. Also, in the series with NDEA-induced HCC [1] (setting [7]), the TBARS is listed as 0.13±0.05 nM of MDA/mg of protein. In addition, in the series on NDEA-induced HCC [1] (setting [8]), the CAT is 6.81±0.73 nM of H2O2/min/µg of protein, the GSH is on record as 3.50±0.32 mM/mg of protein, the ProC is 0.76±0.02 µM/µg of protein and the SOD is given as 0.21±0.05 U/µg of protein. The TBARS in the series on NDEA-induced HCC [1] (setting [8]) is recorded as 0.11±0.04 nM of MDA/mg of protein. Besides, the “Catabolic pigments bilirubin and biliverdin in liver tissue (in words)” value in the series on NDEA-induced HCC [2] is reported as “significant (p<0.001) normalization”. In addition, in the series with NDEA-induced HCC [3], the “Histological changes in liver tissue, H&E (in words)” value is reported as “marked improvement in gross microscopic appearance of hepatic tissue”. Also, the “Inflammatory cytokines IL-2, IL-6, IL-10, IL-1β (in words)” value in [4] is recorded as “decreased to a certain extent”. The concentration for 50% growth inhibition (GI50) (commonly the concentration that inhibits growth by half) in the series with HepG2 cells is 10 µg/mL (≈ 21.9 µM). Further, the “Caspase-3 and -8 levels in liver, ELISA (in words)” value in the series on caspase-3 and -8 was “ability to elevate the reduced levels of caspase-3 and -8”. For the same molecule, in the series on NDEA-induced HCC [5] (setting [7]), the “Final day body weight” value turned out to be 132.00 ± 4.25 g, the Liver weight came out at 12.78 ± 0.73 g, the Tumor incidence no is reported as 19.00±0.97 and the Weight variation turned out to be 11.00 ± 1.82 g. In addition, in the series on NDEA-induced HCC [5] (setting [8]), the “Final day body weight” value was determined as 130.00 ± 2.12 g, the Liver weight was determined as 12.03 ± 1.25 g, the Tumor incidence no was 14.00±1.01 and the Weight variation came out at 12.00 ± 2.93 g. In series [6] (setting [9]), the area under the curve (AUC) (commonly concentration integrated over time) turned out to be 134 µg·h/mL; the area under the curve AUC(0-inf) (in general, total exposure, with the tail of the curve extrapolated) is 134 ± 35.7 µg·h/mL; the peak level (Cmax) was 10300 ± 450 ng/mL; the MRT (as a rule, a mean duration of stay, worked out from the concentration-time curve) is 12.9 ± 1.35 h. Moreover, in [6] (setting [9]), the time to peak (Tmax) (usually the time at which the peak concentration occurs) was found to be 4 h and the half-life (commonly how long it takes for the measured level to halve) was 10.7 h. In series [6] (setting [10]), the AUMC was 1,724.12 µg·h^2/mL and the CL is 0.007 h.
With `O=c1[nH]cc(F)c(=O)[nH]1` [Batch 5-FU, 5-fluorouracil, reference compound], in the series on NDEA-induced HCC [1] (setting [11]), the CAT is given as 8.41±0.68 nM of H2O2/min/µg of protein, the GSH is 5.04±0.61 mM/mg of protein, the ProC is recorded as 0.69±0.03 µM/µg of protein and the SOD was 0.24±0.09 U/µg of protein. Further, in the series on NDEA-induced HCC [1] (setting [11]), the TBARS is recorded as 0.09±0.01 nM of MDA/mg of protein. Besides, in the series on NDEA-induced HCC [5] (setting [11]), the “Final day body weight” value is 125.00 ± 3.15 g, the Liver weight amounted to 10.43 ± 1.71 g, the Tumor incidence no turned out to be 6.00±0.83 and the Weight variation was 10.00 ± 1.26 g.
